The text below walks through data of ChEMBL document CHEMBL1208782, “Synthesis and pharmacological validation of a novel series of non-steroidal FXR agonists” (Bioorg Med Chem Lett, 2010).

Series [1] has as its target T1, Oxysterols receptor LXR-beta (Homo sapiens) (UniProt P55055).
T1 sequence (whole entry): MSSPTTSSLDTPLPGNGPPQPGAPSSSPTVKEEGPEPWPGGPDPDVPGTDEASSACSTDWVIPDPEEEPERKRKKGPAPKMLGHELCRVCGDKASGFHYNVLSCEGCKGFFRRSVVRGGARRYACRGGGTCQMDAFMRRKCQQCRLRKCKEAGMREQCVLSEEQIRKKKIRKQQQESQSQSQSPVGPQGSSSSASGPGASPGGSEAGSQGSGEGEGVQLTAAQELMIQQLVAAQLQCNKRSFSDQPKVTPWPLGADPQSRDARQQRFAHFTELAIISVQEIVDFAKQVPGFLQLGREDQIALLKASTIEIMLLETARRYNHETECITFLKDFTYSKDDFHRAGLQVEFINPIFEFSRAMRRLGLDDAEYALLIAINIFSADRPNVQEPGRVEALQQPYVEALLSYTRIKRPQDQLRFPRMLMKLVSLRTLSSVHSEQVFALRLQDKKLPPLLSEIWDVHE
Description: Agonist activity at LXRbeta-LBD expressed in HEK293 cells assessed as Gal4-DBD interaction by cellular mammalian one hybrid assay relative to T0901317. Type of series: functional, cell-based.

Series [2] deals with Peroxisome proliferator-activated receptor alpha (Homo sapiens, UniProt Q07869). Description: Agonist activity at PPARalpha-LBD expressed in HEK293 cells assessed as Gal4-DBD interaction by cellular mammalian one hybrid assay. It is filed as functional, cell-based.
Chain of Peroxisome proliferator-activated receptor alpha (Q07869 whole entry, the tested form may be a part): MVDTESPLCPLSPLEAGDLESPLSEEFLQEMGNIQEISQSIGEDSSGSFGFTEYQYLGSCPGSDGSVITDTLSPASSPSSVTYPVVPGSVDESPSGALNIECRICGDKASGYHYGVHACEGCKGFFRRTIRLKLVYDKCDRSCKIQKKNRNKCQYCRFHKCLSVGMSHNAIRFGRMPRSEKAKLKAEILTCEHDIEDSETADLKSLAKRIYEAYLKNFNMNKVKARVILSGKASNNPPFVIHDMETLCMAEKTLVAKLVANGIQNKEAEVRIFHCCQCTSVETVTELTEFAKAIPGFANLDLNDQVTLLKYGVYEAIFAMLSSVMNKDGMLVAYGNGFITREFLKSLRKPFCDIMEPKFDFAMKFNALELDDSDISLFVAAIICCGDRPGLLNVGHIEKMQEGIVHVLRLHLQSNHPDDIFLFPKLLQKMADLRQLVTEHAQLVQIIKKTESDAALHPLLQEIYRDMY
A short description of series [3]: Plasma concentration in db/db mouse at 1 mg/kg, iv after 10 mins. It is filed as ADME, organism-based. As to conditions: read-out: Drug uptake. More on the design: dose 1 mg/kg, route intravenous. The method in brief: (§1)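 Single dose to mice, 5 mg/kg po or 1 mg/kg iv. Plasma was sampled at 5, 10, 30, 90 and 240 min. Only parent compound was measured, in ng/mL.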

Series [4] can be described thus: Plasma concentration in db/db mouse at 5 mg/kg, po after 90 mins. It is filed as ADME, organism-based. Details: dose 5 mg/kg, route oral. As to conditions: read-out: Drug uptake. The method in brief:
as §1

In series [5] the target is T2, Oxysterols receptor LXR-alpha (Homo sapiens) (UniProt Q13133).
T2 sequence (whole entry): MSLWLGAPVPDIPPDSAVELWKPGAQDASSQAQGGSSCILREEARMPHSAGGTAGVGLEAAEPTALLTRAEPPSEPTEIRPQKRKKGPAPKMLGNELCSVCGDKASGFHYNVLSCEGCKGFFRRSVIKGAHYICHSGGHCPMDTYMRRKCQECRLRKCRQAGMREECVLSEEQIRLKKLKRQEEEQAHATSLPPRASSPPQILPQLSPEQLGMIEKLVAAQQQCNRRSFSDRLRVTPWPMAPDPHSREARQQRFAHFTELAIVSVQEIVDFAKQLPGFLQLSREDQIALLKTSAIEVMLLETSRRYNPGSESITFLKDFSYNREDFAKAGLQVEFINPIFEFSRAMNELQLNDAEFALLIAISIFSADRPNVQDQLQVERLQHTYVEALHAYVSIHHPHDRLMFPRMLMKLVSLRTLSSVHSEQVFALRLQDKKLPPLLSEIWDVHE
Description: Agonist activity at LXRalpha-LBD expressed in HEK293 cells assessed as Gal4-DBD interaction by cellular mammalian one hybrid assay relative to T0901317. It is filed as functional, cell-based.

Series [6] concerns the target Estrogen receptor beta (Homo sapiens, UniProt Q92731). The series can be described thus: Agonist activity at ERbeta-LBD expressed in HEK293 cells assessed as Gal4-DBD interaction by cellular mammalian one hybrid assay. Type of series: functional, cell-based.
Series [7] has as its target T3, Oxysterols receptor LXR-beta (Homo sapiens, UniProt P55055).
T3 sequence (P55055 whole entry): T1 sequence (whole entry)
The series can be described thus: Agonist activity at LXRbeta-LBD expressed in HEK293 cells assessed as Gal4-DBD interaction by cellular mammalian one hybrid assay. It is filed as functional, cell-based.

The test system of series [8] is Mus musculus. The series can be described thus: Volume of distribution in db/db mouse at 5 mg/kg, po. Particulars: in vivo. Details: dose 5 mg/kg, route oral. Type of series: ADME, organism-based. The method in brief: (§2)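 Derived from the single-dose mouse plasma time courses of parent compound, 5-240 min. Dosing was 5 mg/kg po or 1 mg/kg iv. Volume of distribution is in mL/kg, clearance in mL/h/kg, and oral bioavailability in %.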

Series [9] has as its system Liver. The series can be described thus: Drug level in db/db mouse liver measured metabolites as carboxylic acid at 1 mg/kg, iv after 240 mins. Particulars: in vivo, 4 h. More on the design: dose 1 mg/kg, route intravenous. Type of series: ADME, organism-based. The method in brief: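 Mice got a single dose, 5 mg/kg po or 1 mg/kg iv. Liver and bile were sampled 240 min after dosing. Parent carboxylic acid, its acyl-glucuronide and its taurine amide were quantified separately, in ng/mL. Glucuronide identity was confirmed by glucuronidase digestion of bile or bile extracts, which regenerated the parent.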

Series [10] relates to Mus musculus. The series can be described thus: Reduction in total plasma cholesterol level in db/db mouse at 1-25 mg/kg bid after 12 days. It is filed as functional, organism-based. The gist of the method: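 C57BL/KSK-mLep^db/mLep^db mice were dosed orally at 1, 5 and 25 mg/kg b.i.d. for 12 days. Total plasma triglycerides and total plasma cholesterol were measured, with cholesterol reported as mg/dl. Significance was given at p<0.05, <0.01 and <0.001 levels.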

Series [11] has as its target T4, Glucocorticoid receptor (Homo sapiens, UniProt P04150).
T4 sequence (P04150 whole entry): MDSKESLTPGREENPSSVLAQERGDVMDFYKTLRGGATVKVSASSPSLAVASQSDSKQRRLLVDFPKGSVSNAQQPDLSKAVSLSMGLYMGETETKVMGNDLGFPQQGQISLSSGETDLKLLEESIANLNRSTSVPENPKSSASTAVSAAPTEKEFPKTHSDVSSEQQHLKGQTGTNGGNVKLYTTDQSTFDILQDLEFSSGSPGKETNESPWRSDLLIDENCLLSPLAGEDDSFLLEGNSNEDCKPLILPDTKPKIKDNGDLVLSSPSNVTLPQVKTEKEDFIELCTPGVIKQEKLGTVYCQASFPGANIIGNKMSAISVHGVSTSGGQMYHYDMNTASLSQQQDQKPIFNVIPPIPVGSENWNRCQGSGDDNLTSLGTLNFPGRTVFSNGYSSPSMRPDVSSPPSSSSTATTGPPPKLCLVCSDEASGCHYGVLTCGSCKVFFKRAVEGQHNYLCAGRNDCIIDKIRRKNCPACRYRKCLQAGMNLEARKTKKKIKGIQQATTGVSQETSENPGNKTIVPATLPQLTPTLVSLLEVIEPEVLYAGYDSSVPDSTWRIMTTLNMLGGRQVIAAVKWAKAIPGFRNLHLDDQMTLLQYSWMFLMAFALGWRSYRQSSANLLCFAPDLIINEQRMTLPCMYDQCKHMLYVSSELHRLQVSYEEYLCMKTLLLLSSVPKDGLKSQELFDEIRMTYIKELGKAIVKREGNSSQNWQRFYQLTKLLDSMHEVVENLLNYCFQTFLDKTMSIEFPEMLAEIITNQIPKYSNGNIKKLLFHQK
Description: Agonist activity at GR-LBD expressed in HEK293 cells assessed as Gal4-DBD interaction by cellular mammalian one hybrid assay. It is filed as functional, cell-based.

The nature of series [12]: Oral bioavailability in db/db mouse at 5 mg/kg, po. Type of series: ADME, organism-based. Particulars: in vivo. The method in brief:
as §2

Series [13] in a line: Plasma concentration in db/db mouse at 5 mg/kg, po after 240 mins. Particulars: read-out: Drug uptake. Details: dose 5 mg/kg, route oral. Type of series: ADME, organism-based. The method in brief: as §1
A short description of series [14]: Plasma concentration in db/db mouse at 1 mg/kg, iv after 30 mins. It is filed as ADME, organism-based. Particulars: read-out: Drug uptake. Details: dose 1 mg/kg, route intravenous. The method in brief:
as §1

Structures are written as SMILES. Calls of active or inactive are those of the source. The rule behind the calls is not given here.

Chain of Estrogen receptor beta (Q92731 whole entry, the tested form may be a part): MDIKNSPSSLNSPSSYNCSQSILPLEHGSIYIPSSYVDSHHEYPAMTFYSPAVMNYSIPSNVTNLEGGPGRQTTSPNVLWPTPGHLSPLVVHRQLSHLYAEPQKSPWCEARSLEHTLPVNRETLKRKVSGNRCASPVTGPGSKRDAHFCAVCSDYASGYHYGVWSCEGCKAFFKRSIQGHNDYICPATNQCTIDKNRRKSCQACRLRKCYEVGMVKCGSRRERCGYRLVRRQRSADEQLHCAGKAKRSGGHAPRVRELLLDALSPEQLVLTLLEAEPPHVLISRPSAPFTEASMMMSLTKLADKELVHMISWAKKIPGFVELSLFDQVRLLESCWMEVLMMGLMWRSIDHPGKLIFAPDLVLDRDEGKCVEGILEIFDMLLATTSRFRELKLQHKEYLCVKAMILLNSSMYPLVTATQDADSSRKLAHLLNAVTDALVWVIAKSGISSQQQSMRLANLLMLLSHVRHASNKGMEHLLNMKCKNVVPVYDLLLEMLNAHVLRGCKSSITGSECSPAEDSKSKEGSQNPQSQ

For `CC(C)c1onc(-c2c(Cl)cccc2Cl)c1COc1ccc(N(C)Cc2ccc(C(=O)O)cc2)c(C(F)(F)F)n1`, the Efficacy in series [1] and in series [5] was 0% in each case. Further, the EC50 in [2], in [6], in [7] and in [11] was more than 10 µM throughout. Further, in [3], the concentration at 10 min was found to be 1600 ng/mL. The concentration at 1.5 h in series [4] came to 267 ng/mL. This compound also showed a Vd in series [8] of 5.26 L/kg. In addition, the Drug uptake in series [9] came out at 262 ng/mL. For the same compound, in series [10], the result was Active. The bioavailability (as a rule, dose-corrected exposure relative to a reference, in per cent) in series [12] was 16.2%. The concentration at 4 h in [13] worked out at 14 ng/mL. The concentration at 0.5 h in [14] is 361 ng/mL.
Consider `CN(Cc1cccc(C(=O)O)c1)c1ccc(OCc2c(-c3c(Cl)cccc3Cl)noc2C2CC2)nc1C(F)(F)F`, for which the Efficacy in series [1] and in series [5] was 0% each time. Besides, the EC50 in [7] and in series [11] was more than 10 µM in each case.
For `CN(Cc1ccc(C(=O)O)cc1)c1ccc(OCc2c(-c3c(Cl)cccc3Cl)noc2C2CC2)nc1C(F)(F)F`, the Efficacy in series [1] and in series [5] was 0% throughout. In addition, the EC50 in [2], in [6], in [7] and in series [11] was more than 10 µM each time. Moreover, the concentration at 10 min in series [3] came out at 437 ng/mL. Besides, the concentration at 1.5 h in series [4] was 370 ng/mL. In series [8], the Vd worked out at 5.2 L/kg. The Drug uptake in series [9] came out at 23 ng/mL. For the same compound, in [10], the outcome was Active. Also, the bioavailability in [12] was 16.1%. Besides, the concentration at 4 h in series [13] was 52 ng/mL. For the same compound, the concentration at 0.5 h in [14] came out at 325 ng/mL.
